An excerpt weighted towards active compounds, which were near 3.7% of everything screened.
Kir21 block = Kir2.1 (mouse) channel inhibition; B-score at 10 µM; HEK293-Kir2.1, FluxOR thallium flux fluorescence; active compounds read low; 0.85% of 310,000 active; AID 1672;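 active = fluorescence ratio B-score at or below minus 3 SD of library scores, with starting-brightness B-score within 2 SD, cut at about -4.2 in these data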;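 also: channel flux triggered by added potassium and thallium sulfate stimulus; B-score of peak minus minimum fluorescence over baseline after thallium stimulus; more negative B-score means stronger Kir2.1 block with less thallium influx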
KCNQ1 pot = potentiators or activators of human KCNQ1 potassium channel; B-score at 10 µM; CHO-K1 KCNQ1, thallium flux FluxOR fluorescence; active compounds read high; P51787; 0.35% of 310,000 active;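 active = fluorescence ratio B-score, a plate-corrected score, at least three library SD, with initial intensity B-score within 5 SD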
Target sequence (P51787 whole entry, looked up): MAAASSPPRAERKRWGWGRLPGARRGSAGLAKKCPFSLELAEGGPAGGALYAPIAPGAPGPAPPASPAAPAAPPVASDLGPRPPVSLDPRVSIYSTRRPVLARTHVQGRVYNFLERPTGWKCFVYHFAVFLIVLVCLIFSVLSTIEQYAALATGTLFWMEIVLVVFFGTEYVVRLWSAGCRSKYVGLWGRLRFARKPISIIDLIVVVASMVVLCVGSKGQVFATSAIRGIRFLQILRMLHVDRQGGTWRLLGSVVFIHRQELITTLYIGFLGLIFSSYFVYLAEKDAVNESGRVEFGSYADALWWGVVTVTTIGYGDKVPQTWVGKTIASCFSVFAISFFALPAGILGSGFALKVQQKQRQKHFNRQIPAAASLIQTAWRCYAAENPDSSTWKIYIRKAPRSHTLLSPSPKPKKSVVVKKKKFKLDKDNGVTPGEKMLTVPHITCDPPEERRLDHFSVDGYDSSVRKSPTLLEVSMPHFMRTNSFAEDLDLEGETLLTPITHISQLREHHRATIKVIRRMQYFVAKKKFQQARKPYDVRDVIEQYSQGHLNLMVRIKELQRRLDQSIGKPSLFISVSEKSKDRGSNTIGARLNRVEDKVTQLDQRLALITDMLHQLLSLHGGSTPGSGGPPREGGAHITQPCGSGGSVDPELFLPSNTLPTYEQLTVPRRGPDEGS
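Test system: CHO-K1 cells stably expressing KCNQ1 / Medium: assay buffer / Also added: depolarizing K+/Tl+ stimulus, K2SO4 and Tl2SO4 each 12.5 mM in 5x stock / Incubation: 90 min dye loading and 20 min compound exposure, both at room temperature / Signal: thallium influx via FluxOR fluorescence, kinetic imaging / Evaluation: B score of baseline-normalized fluorescence ratio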
KCNQ1 inh = inhibitors of human KCNQ1 potassium channel. CHO-K1 KCNQ1, FluxOR thallium flux fluorescence; active compounds read high. B-score at 10 µM. 1.3% of 310,000 active;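 active = compounds whose thallium flux B-score, printed positive for inhibition, exceeds three library SD while starting fluorescence stays within three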;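 also: channel opened by potassium depolarization with thallium stimulus after 20 min compound exposure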
KCNK9 inh = inhibitors of human KCNK9 two-pore domain potassium channel. Q9NPC2. HEK293 KCNK9, FluxOR thallium flux fluorescence; active compounds read low. B-score at 10 µM. 1.2% of 310,000 active. AID 488922;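 active = ratio B-score over 3 SD below the library mean, with starting fluorescence within 5 SD of its mean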;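 also: negative B-score means less thallium flux so channel inhibition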
hERG protect = compounds protecting human hERG from proarrhythmic drug block; activation (rescue from dofetilide block), less the hit threshold, % at 10 µM; 0.51% of 310,000 active; Q12809; CHO-hERG, FluxOR thallium flux, dofetilide IC70 present;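 active = activation above the mean of controls blocked by dofetilide plus 5 SD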;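 also: thallium influx through hERG after potassium depolarization seen as dye fluorescence rise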
KCNK3 inh = human KCNK3 channel inhibition, primary screen | O14649 | CHO-KCNK3 thallium flux, FluxOR fluorescence; active compounds read low | 0.84% of 340,000 active | B-score at 10 µM | AID 602410;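 active = B-score under library mean minus 4 SD, starting fluorescence ratio at most library mean plus 5 SD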;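 also: more negative B-score means stronger inhibition of thallium flux through KCNK3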
KCNQ1 block val = reconfirmed blocker of the human KCNQ1 potassium channel | shares compounds with KCNQ1 inh | KCNQ1 cell line, FluxOR thallium flux fluorescence | inhibition, % at 10 µM | 93% of 1,600 active | AID 588353;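 active = primary screen active, with duplicate mean exceeding buffer control mean plus 3 SD of buffer wells, cut at about 28% in these data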;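 also: 0% = buffer control ratio and 100% = XE991 inhibitor control ratio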
CHO Tl flux = KCNQ1 inhibitor counter-screen hit in parental CHO cells | shares compounds with KCNQ1 inh | parental CHO-K1, FluxOR thallium flux fluorescence ratio; active compounds read low; zero means no signal rise above baseline | fluorescence ratio (Tl flux) at 10 µM | 21% of 1,600 active;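 active = mean of duplicate thallium-flux fluorescence ratios in parental host cells more than 5 SD below the buffer control mean, cut at about 0.38 in these data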;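 also: ratio is peak minus minimum fluorescence divided by baseline fluorescence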
KCNQ1 APC inh = confirmation of human KCNQ1 potassium channel inhibitors by electrophysiology | shares compounds with KCNQ1 inh | 20% of 490 active | AID 624120 | calls only at 10 µM | KCNQ1-CHO cells, automated patch clamp current;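 active = KCNQ1 current drop exceeding 3 SD of negative control wells, seen in both duplicate runs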;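 also: steady state current during a 2 s step from -80 to +40 mV; negative values mean current inhibition and positive values mean potentiation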
KCNQ2 spec = KCNQ1 inhibitor that also blocks rat KCNQ2 channel; inhibition, % at 10 µM; KCNQ2 cells, FluxOR thallium flux fluorescence; shares compounds with KCNQ1 inh; AID 651746; 71% of 1,600 active;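 active = mean percent inhibition of the KCNQ2 thallium signal more than 5 SD above the buffer-only control wells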;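 also: KCNQ2 expressed in CHO cells; 0% = buffer control wells and 100% = XE-991 inhibitor control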
KCNQ1 KCNE1 spec = selectivity of KCNQ1 inhibitors: inhibition of human KCNQ1/KCNE1 channel; shares compounds with KCNQ1 inh; KCNQ1/KCNE1 cells, FluxOR thallium flux fluorescence; inhibition, % at 10 µM; 77% of 1,600 active; AID 652147;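 active = mean percent inhibition of duplicate wells above the buffer-only control mean plus 3 SD of those controls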;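 also: 0% = buffer only wells and 100% = XE-991 inhibitor control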
Active calls of the source: *; i = inactive; x = no result given; + = active, no number.

SMILES	Kir21 block	KCNQ1 pot	KCNQ1 inh	KCNK9 inh	hERG protect	KCNK3 inh	KCNQ1 block val	CHO Tl flux	KCNQ2 spec	KCNQ1 KCNE1 spec	others
O=C(Cc1cnc2ncnn2c1)N1CCc2c([nH]c3ccccc23)C1c1ccccn1 (centres undefined)	-1.2	i	i	i	-7	i	x	x	x	x
CC1Sc2ccc(S(=O)(=O)N3CCC(C(=O)Nc4cccc(Cl)c4)CC3)cc2NC1=O (centres undefined)	0.75	i	11*	i	-10	i	150*	0.39	129%*	160%*
Cc1ccc(C(=O)Oc2ccc3ccc(=O)oc3c2)cc1	-2.4	i	i	i	-4	i	x	x	x	x
O=C(NCc1ccc2c(c1)OCO2)c1ccc(CS(=O)(=O)c2cccc(C(F)(F)F)c2)o1	-0.75	i	i	i	-16	i	x	x	x	x
COc1cc(CC(=O)N(c2ccccc2)c2nc(C)cs2)cc(OC)c1OC	0.31	i	i	i	-1	i	x	x	x	x
Cc1cccc(OCc2nc(C#N)c(N3CC(C)CC(C)C3)o2)c1 (centres undefined)	2.2	i	8*	i	-11	-12*	103*	0.38*	i	104%*
Cc1ccccc1CSc1ccc(-c2ccc3c(c2)OCO3)nn1	-0.46	i	7*	i	-8	i	132*	0.36*	106%*	156%*
CCOC(=O)C1=C(COC(=O)CCOc2cc(C)ccc2C)NC(=O)NC1C (centres undefined)	x	x	x	x	x	i	x	x	x	x
Cc1ccccc1NC(NC(=O)c1cccs1)C(Cl)(Cl)Cl (centres undefined)	-1.7	i	13*	i	-10	i	120*	0.43	i	114%*	KCNQ1 APC inh=i
COc1ccc(/C=C/C(=O)NCC(=O)N=Nc2c(O)[nH]c3ccc([N+](=O)[O-])cc23)cc1	0.21	i	i	i	0	i	x	x	x	x
Cc1ccc(Cn2c(SCC(=O)NCC3CCCO3)nc3c2c(=O)n(C)c(=O)n3C)cc1 (centres undefined)	0.75	i	i	i	-3	i	x	x	x	x
Clc1ccc2[nH]c3c(NCC4CCCO4)ncnc3c2c1 (centres undefined)	1	i	8*	i	-29	x	106*	0.49	90%*	i	KCNQ1 APC inh=+
COc1ccc(-c2sc(Nc3ccccc3)n[n+]2-c2ccc(F)cc2)c(C)c1C	-3	i	16*	i	-37	i	128*	0.39	99%*	134%*	KCNQ1 APC inh=+
Cn1c2c(c(=O)n(C)c1=O)C(C(F)(F)F)(C(F)(F)F)N=C(c1ccc(Cl)cc1)N2	-1.6	i	7*	i	-17	i	62*	0.53	i	i
CCc1ccc(NC(=O)c2cnc(N3CCN(c4ccccn4)CC3)c3ccccc23)cc1	0.55	i	8*	i	-27	i	89*	0.37*	104%*	141%*
CCCCNc1cc(C)nc(NCc2ccccc2)n1	-12*	i	10*	i	-20	i	96*	0.39	i	77%*	KCNQ1 APC inh=+
CC(/C=N/n1c(-c2cc(C)[nH]n2)n[nH]c1=S)=C\c1ccco1	0.07	i	i	i	-7	i	x	x	x	x
CC1CCc2c(sc(NC(=O)C3=COCCO3)c2C(N)=O)C1 (centres undefined)	x	x	x	x	x	i	x	x	x	x
CCOc1cc2c3c(c1)C1(Nc4ccccc4S1)C(=O)N3C(C)(C)CC2C (centres undefined)	-0.18	i	8*	i	-11	i	96*	0.48	i	77%*	KCNQ1 APC inh=i
